# Apaf-1 inh: inhibitors of human Apaf-1 apoptosome, primary screen, biochemical, DEVD-Rh110 fluorescence, uHTS. Apoptotic protease-activating factor 1 (Homo sapiens), O14727. reconstituted apoptosome caspase-3 activity. inhibition, % at 20 µM. 0.71% of 330,000 active. AID 489030, 2010; active = inhibition of at least 40% at 20 µM
#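 Material: reconstituted apoptosome with Apaf-1, cytochrome c, caspase-9, procaspase-3, dATP / Buffer or medium: pH 7.5 Hepes buffer with CHAPS, BSA, DTT / Also added: cytochrome c with DEVD-Rh110 / Schedule: compound with Apaf-1, dATP, procaspase-3 30 min, then 50 min reaction, room temperature / Technique: rhodamine 110 fluorescence at Ex 480/Em 540 nm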
# PREPL inhibitor: PREPL enzyme inhibitors, primary screen, biochemical, fluorescence polarization; Prolyl endopeptidase-like (Homo sapiens), Q4J6C6; recombinant PREPL, fluorescence polarization activity-based probe; inhibition, % at 5.96 µM; 0.68% of 320,000 active; in the data active = inhibition above about 43%
# PAFAH1B3 FP inh: PAFAH1B3 enzyme inhibitors, primary screen, biochemical, fluorescence polarization, human. inhibition, % at 3.39 µM. Platelet-activating factor acetylhydrolase IB subunit alpha1 (Homo sapiens), Q15102. recombinant PAFAH1B3, FP-rhodamine probe. 0.28% of 340,000 active. AID 492972, 2010;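 active = inhibition above the screen-wide average of all tested compounds plus 3 SD, cut at about 25% in these data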
# PAFAH1B2 FP inh: PAFAH1B2 enzyme inhibitors, primary screen, biochemical, fluorescence polarization, human; recombinant PAFAH1B2, FP-rhodamine activity probe; 1.2% of 340,000 active; Platelet-activating factor acetylhydrolase IB subunit alpha2 (Homo sapiens), P68402; inhibition, % at 3.39 µM;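 active = inhibition above the mean of all tested compounds plus 3 SD, cut at about 24% in these data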
# Target sequence (P68402 whole entry, looked up): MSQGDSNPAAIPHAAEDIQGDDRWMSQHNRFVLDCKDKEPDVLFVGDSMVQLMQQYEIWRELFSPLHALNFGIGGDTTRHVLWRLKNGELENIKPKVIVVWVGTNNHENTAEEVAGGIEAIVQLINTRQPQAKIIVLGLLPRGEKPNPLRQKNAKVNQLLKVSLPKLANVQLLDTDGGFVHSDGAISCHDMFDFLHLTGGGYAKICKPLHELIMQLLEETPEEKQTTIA
# pPAFAH FP inh: pPAFAH enzyme inhibitors, primary screen, biochemical, fluorescence polarization, human; recombinant pPAFAH, FP-rhodamine probe fluorescence polarization; 1.5% of 330,000 active; Platelet-activating factor acetylhydrolase (Homo sapiens), Q13093; inhibition, % at 3.39 µM;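 active = inhibition above the mean inhibition across the screen plus 3 SD, cut at about 25% in these data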;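 note: inhibitors block binding of the rhodamine activity-based probe so polarization drops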
# Target sequence (Q13093 whole entry, looked up): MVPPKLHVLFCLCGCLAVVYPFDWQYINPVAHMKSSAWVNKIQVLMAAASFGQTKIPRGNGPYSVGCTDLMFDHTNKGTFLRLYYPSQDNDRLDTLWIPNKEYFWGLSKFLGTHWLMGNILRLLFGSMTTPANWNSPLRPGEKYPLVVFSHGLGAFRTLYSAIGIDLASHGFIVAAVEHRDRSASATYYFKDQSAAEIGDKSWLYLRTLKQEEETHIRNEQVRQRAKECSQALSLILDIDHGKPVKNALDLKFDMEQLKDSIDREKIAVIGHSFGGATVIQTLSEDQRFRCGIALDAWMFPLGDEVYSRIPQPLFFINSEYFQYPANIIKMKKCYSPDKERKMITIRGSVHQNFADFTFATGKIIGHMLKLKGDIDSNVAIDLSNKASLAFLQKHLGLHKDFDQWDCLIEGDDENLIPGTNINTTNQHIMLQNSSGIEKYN
# PAFAH2 FP inh: PAFAH2 enzyme inhibitors, primary screen, biochemical, fluorescence polarization, human; inhibition, % at 3.39 µM; recombinant PAFAH2, FP-rhodamine activity probe; 0.99% of 340,000 active;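 active = inhibition above the mean over all tested compounds plus 3 SD, cut at about 30% in these data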;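 note: inhibitors block probe labeling of enzyme so polarization drops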
# Apaf-1 inh conf: Apaf-1 inhibitors, single-dose retest, confirmation, biochemical, fluorescence, DEVD-Rh110, 20 µM; shares compounds with Apaf-1 inh; reconstituted apoptosome, caspase-3 DEVD-Rh110 fluorescence; inhibition, % at 20 µM; 25% of 1,800 active;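 active = mean inhibition of at least 40% at 20 µM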
# Rh110 quench: Rh110 fluorescence interference by putative Apaf-1 inhibitors, confirmation, artefact control for Apaf-1 inhibitor project, biochemical, 20 µM; quenched caspase reaction; shares compounds with Apaf-1 inh; 1,800 tested, under 10 active; activation (fluorescence interference), % at 20 µM;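 active = signal rise of 40% or more at 20 µM, treated as a fluorescence artifact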
# Fluor interf inh: fluorescence interference of Apaf-1 inhibitor hits, dose response, artefact control for Apaf-1 inhibitor project; shares compounds with Apaf-1 inh; fluorescence interference counterscreen, Apaf-1 assay format; IC50, µM; 460 tested, under 10 active; call rule not given here
# Numbers stand for hits; 0 = inactive; - = no result shown. Most compounds without a hit are left out; they make up all but 3.5% or so of the library.
SMILES,Apaf-1 inh,PREPL inhibitor,PAFAH1B3 FP inh,PAFAH1B2 FP inh,pPAFAH FP inh,PAFAH2 FP inh,Apaf-1 inh conf,Rh110 quench,others
C#CCOc1ccc(/C=C2/C(=O)N(c3cccc(C(=O)O)c3)N=C2C)cc1OC,42.6,0,0,0,0,0,0,0,
Cc1ccc(NC(=O)c2ccccc2SCC(=O)N2CCCC2)cc1S(=O)(=O)N(C)C,0,0,0,0,0,0,-,-,
O=C(NC1(O)C(=O)c2ccccc2C1=O)c1c(Cl)cccc1Cl,96.1,0,-,-,0,-,97.4,0,Fluor interf inh=0
Cc1cc(C(F)(F)F)nc(SCCN2CCCCC2)c1C#N,0,0,0,0,0,0,-,-,
Cc1cccc(NC(=O)c2cccc(S(=O)(=O)Nc3ccccc3C(=O)O)c2)c1,0,0,0,0,0,0,-,-,
O=C(c1ccc2nc(-c3ccco3)c(-c3ccco3)nc2c1)N1CCN(c2ccccc2)CC1,40,0,0,0,0,0,0,0,
CCOc1ncccc1C(=O)OCC(=O)NC(=O)c1ccccc1,0,0,0,0,0,0,-,-,
Cc1sc2ncnc(N3CCC(C(=O)Nc4ccc(Cl)c(Cl)c4)CC3)c2c1C,42,0,0,0,0,0,0,0,
COc1ccc2c(c1)Cc1sc(NC(=O)c3cccs3)nc1-2,87,0,0,0,0,0,44,0,Fluor interf inh=0
COc1cccc(NC2=C(NCCO)C(=O)c3ccccc3C2=O)c1,0,0,0,0,0,0,-,-,
c1ccc(C2(CN3CCNC[C@H]3Cc3cccc4ccccc34)CC2)cc1,53.0,0,0,0,0,0,0,0,
Nc1nc(SCC(=O)Nc2ccccc2Sc2ccccc2)n[nH]1,0,0,0,0,0,0,-,-,
COc1ccc(C(=O)OC(C)C(=O)NC2CCCCC2C)cc1S(=O)(=O)N1CCOCC1 (centres undefined),0,0,0,0,0,0,-,-,
CC1CCCCC1NC(=O)CN1C(=O)NC(C)(c2cc(F)ccc2F)C1=O (centres undefined),0,0,0,0,0,0,-,-,
COc1cc2c(cc1OC)-c1cc3ccc4c(c3c[n+]1CC2)OCO4,73,0,0,0,0,0,0,0,
C[C@@H]1CN([C@H](C)CO)C(=O)c2cc(NS(=O)(=O)c3cccs3)ccc2O[C@H]1CN(C)Cc1ccccc1,0,0,0,0,0,0,-,-,
CN(C)c1cc(N/N=C/c2ccccc2C(F)(F)F)nc(N(C)C)n1,56,0,0,0,0,0,51,0,Fluor interf inh=0
CCN(CC(=O)Nc1ccccc1C(F)(F)F)C(=O)c1ccccc1SCC(=O)N1CCCC1,42.9,0,0,0,0,0,0,0,
COc1ccc2c(c1)Cc1sc(NC(=O)c3ccccc3)nc1-2,83,0,0,0,0,0,60,0,Fluor interf inh=0
CN(CC(=O)Nc1ccc(Cl)c(C(F)(F)F)c1)C(=O)CC1Sc2ccccc2NC1=O (centres undefined),50.9,0,0,0,0,0,46.6,0,Fluor interf inh=0
Cc1cc(/C=C2/C(=N)N3C(=NC2=O)SN=C3S(C)(=O)=O)c(C)n1-c1ccccc1F,0,0,0,0,0,0,-,-,
O=C(CNc1cccc2ccccc12)N/N=C/c1ccccn1,48,0,-,-,0,-,0,0,
CC1CN(C(=O)Cn2cc(S(=O)(=O)CC(=O)N3CCOCC3)c3ccccc32)CC(C)O1 (centres undefined),0,0,0,0,0,0,-,-,
O=C(NCc1ccco1)Nc1ccc2nsnc2c1,59.0,0,0,0,0,0,0,0,
CCN(CC)C(=O)[C@H]1CC(CC(=O)NC/C=C(\C)CCC=C(C)C)C(=O)N2CCc3c([nH]c4ccc(OC)cc34)[C@]12C (some centres undefined),42,-,0,0,26,0,0,0,
SMILES,Apaf-1 inh,PREPL inhibitor,PAFAH1B3 FP inh,PAFAH1B2 FP inh,pPAFAH FP inh,PAFAH2 FP inh,Apaf-1 inh conf,Rh110 quench,others
NS(=O)(=O)c1ccc(NC2=CC(=O)C(=O)c3ccccc32)cc1,95,0,0,0,0,0,98,0,Fluor interf inh=0
CC(=O)Oc1ccc(-c2nc3ccccc3c(=O)o2)cc1,0,0,0,0,0,0,-,-,
O=[N+]([O-])c1cc(S(=O)(=O)N2CCCCCC2)ccc1Cl,0,-,0,0,-,0,-,-,
S=C(Nc1ccc(Cl)cc1)NC1CC2CCC(C1)N2Cc1ccccc1 (centres undefined),0,0,0,0,0,0,-,-,
COc1ccc(NC2=C(NCCO)C(=O)c3ccccc3C2=O)cc1,69.6,0,0,0,0,0,44.8,0,Fluor interf inh=0
CCCN(CC(=O)Nc1ccccc1C)C(=O)C1CCN(c2ncnc3sc(C)c(C)c23)CC1,49,0,0,0,0,0,0,0,
CCOC(=O)c1ccc(NC2=CC(=O)C(=O)c3ccccc32)cc1,72,0,58,0,0,38,88,0,Fluor interf inh=0
CCOc1cc(/C=C/C(=O)Nc2ccc(C(=O)NCCN(CC)CC)cc2)ccc1OCC(C)C,47,0,0,0,0,0,0,0,
Cc1nn(-c2ccccc2)c(C)c1/C=N/NC(=O)c1cnccn1,0,0,0,0,0,0,-,-,
CCOC(=O)c1ccccc1NC(=O)COC(=O)CCNS(=O)(=O)c1cccs1,0,-,0,0,-,0,-,-,
COc1cc(OC)c(C2CC(=O)N3CN(c4ccccc4)CSC3=C2C#N)cc1OC (centres undefined),0,0,0,0,0,0,-,-,
CCC(=O)OC1(C)C(=O)C=C2C=C(CCCC(=O)OC)OC=C2C1=O (centres undefined),0,0,0,0,0,0,-,-,
CC(NC(=O)COC(=O)Cc1ccc(Cl)cc1)c1ccccc1 (centres undefined),0,0,0,0,0,0,-,-,
CC(=O)Nc1sc(N/N=C/c2ccccc2F)nc1-c1ccc(C)cc1,0,0,0,0,0,0,-,-,
Cc1noc(C)c1COc1ccccc1C(=O)N1CCN(c2cccc(Cl)c2)CC1,52,0,0,0,0,0,0,0,
CC(C)N(C(=O)[C@H]1C[C@H](CC(=O)NCCCN(C)C)C(=O)N2CCc3c([nH]c4cc(-c5ccco5)ccc34)[C@]12C)C(C)C,52,-,0,0,0,0,0,0,
CCCCCCCNC(=O)C1(CC2CC(c3ccc(Cl)cc3)=NO2)CCNCC1 (centres undefined),41,0,0,0,0,0,0,0,
O=C(CNS(=O)(=O)c1ccccc1)OCC(=O)c1ccc(F)cc1,0,0,0,0,0,0,-,-,
C[C@H](CO)N1C[C@H](C)[C@@H](CN(C)Cc2ccc(Oc3ccccc3)cc2)Oc2c(NC(=O)C3CC3)cccc2C1=O,43,0,0,0,0,0,0,0,
CCOC(=O)Cn1c(=O)oc2cc(S(=O)(=O)Nc3cc(OCC)ccc3OCC)ccc21,0,0,0,0,0,0,-,-,
C=CC[C@H](CC(=O)N(CCO)Cc1ccccc1)C(=O)N[C@@H](COC(=O)[C@@H](CC=C)Cc1ccc(F)cc1)Cc1c[nH]c2ccccc12,0,0,0,0,0,0,-,-,
